Laboratory results reported in ChEMBL document CHEMBL4038284, “Synthesis of novel quinoline-based 4,5-dihydro-1H-pyrazoles as potential anticancer, antifungal, antibacterial and antiprotozoal agents” (Eur J Med Chem, 2017).
Values after ≈ are worked out from the molar mass of the structure shown.

Columns and labels:
Cryptococcus neoformans [1] = assay: Growth inhibition of Cryptococcus neoformans ATCC 32264 at 125 ug/ml incubated for 48 hrs under dark condition by broth microdilution method relative to control; type: functional; details: ATCC 32264, 48 h, read-out: GI
How it was run: (§1)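 CLSI M27-A3 broth microdilution in RPMI-1640, DMSO ≤1%. Inoculum 1-5 × 10^3 CFU/mL. Incubated 48 h at 30 °C, dark. % inhibition = 100 − (OD405 test − sterility control)/(OD405 growth control − sterility control), with growth and sterility control wells. Triplicate.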

Klebsiella pneumoniae [2] = assay: Antibacterial activity against carbapenemase positive Klebsiella pneumoniae BAA 1705 after 24 hrs by resazurin dye based microdilution assay; type: functional; details: BAA 1705, 24 h
How it was run: (§2)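 MIC taken as the lowest concentration giving visible inhibition and/or by resazurin (1 mg/mL). Gentamicin was the control. Run in duplicate, repeated at least three times.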

Staphylococcus aureus [3] = assay: Antibacterial activity against methicillin-sensitive Staphylococcus aureus ATCC 25923 after 24 hrs by resazurin dye based microdilution assay; type: functional; details: ATCC 25923, 24 h; how it was run: as §2
Leishmania panamensis = assay: Antileshmanial activity against EpiR/GFP fused Leishmania panamensis MHOM/CO/87/UA140 intracellular amastigotes infected in human […] cells after 72 hrs by flow cytometric method; type: functional, cell-based; details: MHOM/CO/87/UA140, 72 h
How it was run: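 PMA-treated U-937 cells (3 × 10^5 cells/mL) infected with stationary-phase GFP L. panamensis promastigotes (15:1), 3 h at 34 °C, then washed. After 24 h, compounds added at 50, 12.5, 3.125 and 0.78 µg/mL for 72 h at 37 °C. EC50 by Probit; triplicate, two experiments.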

Candida albicans [4] = assay: Growth inhibition of Candida albicans ATCC 10231 at 3.4 ug/ml incubated for 48 hrs under dark condition by broth microdilution method relative to control; type: functional; details: ATCC 10231, 48 h, read-out: GI
U-937 = assay: Cytotoxicity against human U937 cells after 72 hrs by MTT assay; type: cell-based; details: u-937, 72 h
How it was run: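 Exponentially growing U-937 at 1 × 10^5 cells/mL in RPMI-1640 with 10% FBS were exposed to 200, 50, 12.5 and 3.125 µg/mL for 72 h at 37 °C, 5% CO2. MTT for 3 h, stopped with isopropanol/SDS, formazan read at 570 nm, blank-corrected. LC50 by Probit from % viability against untreated cells. Triplicate, at least two independent experiments.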

Cryptococcus neoformans [5] = assay: Growth inhibition of Cryptococcus neoformans ATCC 32264 at 31.25 ug/ml incubated for 48 hrs under dark condition by broth microdilution method relative to control; type: functional; details: ATCC 32264, 48 h, read-out: GI; how it was run: as §1
Plasmodium falciparum = assay: Antiplasmodial activity against chloroquine-sensitive Plasmodium falciparum 3D7 assessed as reduction in parasitic LDH activity after 48 hrs by Malstat reagent based […] method; type: functional; details: 3D7, 48 h
How it was run: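 Unsynchronized P. falciparum 3D7 at 0.5% parasitemia and 1% hematocrit in RPMI with 3% Albumax II. Exposed to 100, 25, 6.25 and 1.56 µg/mL for 48 h at 37 °C under 90% N2/5% CO2/5% O2. After three freeze-thaw cycles, LDH measured with Malstat and NBT/PES, 1 h in the dark, read at 650 nm. IC50 by Probit; triplicate, ≥2 experiments.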

Candida albicans [6] = assay: Growth inhibition of Candida albicans ATCC 10231 at 31.25 ug/ml incubated for 48 hrs under dark condition by broth microdilution method relative to control; type: functional; details: ATCC 10231, 48 h, read-out: GI; how it was run: as §1
Cryptococcus neoformans [7] = assay: Growth inhibition of Cryptococcus neoformans ATCC 32264 at 15.62 ug/ml incubated for 48 hrs under dark condition by broth microdilution method relative to control; type: functional; details: ATCC 32264, 48 h, read-out: GI; how it was run: as §1
Candida albicans [8] = assay: Antifungal activity against Candida albicans ATCC 10231 incubated for 48 hrs under dark condition by broth microdilution method; type: functional; details: ATCC 10231, 48 h
How it was run: (§3)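 CLSI M27-A3 broth microdilution in RPMI-1640, DMSO ≤1%, compounds at 250-0.98 µg/mL final. Inoculum 1-5 × 10^3 CFU/mL. Incubated 48 h at 30 °C in a moist dark chamber, read at OD405. MIC80 and MIC50 taken from % inhibition dose-response curves (mean ± SEM, triplicate). Amphotericin B was the positive control.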

Trypanosoma cruzi = assay: Antitrypanosomal activity against Trypanosoma cruzi Tulahuen intracellular amastigote harboring LacZ infected in human U937 cells after 72 hrs by CPRG/Nonidet reagent based spectrophotometric method; type: functional, cell-based; details: U-937, 72 h
How it was run: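 U-937 cells at 2.5 × 10^5 cells/mL in RPMI-1640 with 10% serum and 0.1 µg/mL PMA were infected with β-galactosidase-transfected Tulahuen epimastigotes at 5 parasites per cell. Infected cells were exposed to 50, 12.5, 3.125 and 0.78 µg/mL for 72 h. CPRG (100 uM) and 0.1% Nonidet P-40 were added for 3 h, read at 570 nm. EC50 by Probit. Triplicate, at least two experiments; benznidazole as reference.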

Cryptococcus neoformans [9] = assay: Antifungal activity against Cryptococcus neoformans ATCC 32264 incubated for 48 hrs under dark condition by broth microdilution method; type: functional; details: ATCC 32264, 48 h; how it was run: as §3
Cryptococcus neoformans [10] = assay: Growth inhibition of Cryptococcus neoformans ATCC 32264 at 7.8 ug/ml incubated for 48 hrs under dark condition by broth microdilution method relative to control; type: functional; details: ATCC 32264, 48 h, read-out: GI; how it was run: as §1
Escherichia coli = assay: Antibacterial activity against Escherichia coli ATCC 25922 after 24 hrs by resazurin dye based microdilution assay; type: functional; details: ATCC 25922, 24 h; how it was run: as §2
Cryptococcus neoformans [11] = assay: Growth inhibition of Cryptococcus neoformans ATCC 32264 at 3.4 ug/ml incubated for 48 hrs under dark condition by broth microdilution method relative to control; type: functional; details: ATCC 32264, 48 h, read-out: GI
Staphylococcus aureus [12] = assay: Antibacterial activity against vancomycin-intermediate Staphylococcus aureus after 24 hrs by resazurin dye based microdilution assay; type: functional; how it was run: as §2
Candida albicans [13] = assay: Growth inhibition of Candida albicans ATCC 10231 at 7.8 ug/ml incubated for 48 hrs under dark condition by broth microdilution method relative to control; type: functional; details: ATCC 10231, 48 h, read-out: GI; how it was run: as §1
Pseudomonas aeruginosa = assay: Antibacterial activity against Pseudomonas aeruginosa ATCC 27853 after 24 hrs by resazurin dye based microdilution assay; type: functional; details: ATCC 27853, 24 h; how it was run: as §2
Cryptococcus neoformans [14] = assay: Growth inhibition of Cryptococcus neoformans ATCC 32264 at 250 ug/ml incubated for 48 hrs under dark condition by broth microdilution method relative to control; type: functional; details: ATCC 32264, 48 h, read-out: GI; how it was run: as §1
Candida albicans [15] = assay: Growth inhibition of Candida albicans ATCC 10231 at 250 ug/ml incubated for 48 hrs under dark condition by broth microdilution method relative to control; type: functional; details: ATCC 10231, 48 h, read-out: GI; how it was run: as §1
Klebsiella pneumoniae [16] = assay: Antibacterial activity against ESBL positive Klebsiella pneumoniae ATCC 700603 after 24 hrs by resazurin dye based microdilution assay; type: functional; details: Klebsiella pneumoniae, 700603, 24 h; how it was run: as §2
Staphylococcus aureus [17] = assay: Antibacterial activity against methicillin-resistant Staphylococcus aureus ATCC 43300 after 24 hrs by resazurin dye based microdilution assay; type: functional; details: ATCC 43300, 24 h
How it was run: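 Broth microdilution in Mueller Hinton broth, inoculum 5 × 10^5 – 8 × 10^5. Compound stocks diluted in MHB with 5% DMSO and 0.1% Tween 80. Incubation 24 h at 35-37 °C. MIC is the lowest concentration with visible growth inhibition and/or by resazurin (1 mg/mL) read-out. Gentamicin as control. Run in duplicate, replicated at least three times.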

Candida albicans [18] = assay: Growth inhibition of Candida albicans ATCC 10231 at 15.62 ug/ml incubated for 48 hrs under dark condition by broth microdilution method relative to control; type: functional; details: ATCC 10231, 48 h, read-out: GI; how it was run: as §1
Cryptococcus neoformans [19] = assay: Growth inhibition of Cryptococcus neoformans ATCC 32264 at 62.5 ug/ml incubated for 48 hrs under dark condition by broth microdilution method relative to control; type: functional; details: ATCC 32264, 48 h, read-out: GI; how it was run: as §1
Neisseria gonorrhoeae = assay: Antibacterial activity against beta lactamase positive Neisseria gonorrhoeae ATCC 31426 by oxidase test; type: functional
How it was run: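 Agar dilution MIC on GC agar with 1% isovitalex containing increasing compound concentrations. Plates inoculated with about 1×10^4 CFU (5 µL). MIC is the lowest concentration that inhibited growth, with growth confirmed by oxidase test. Run in duplicate, repeated at least three times.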

Candida albicans [20] = assay: Growth inhibition of Candida albicans ATCC 10231 at 62.5 ug/ml incubated for 48 hrs under dark condition by broth microdilution method relative to control; type: functional; details: ATCC 10231, 48 h, read-out: GI; how it was run: as §1
Candida albicans [21] = assay: Growth inhibition of Candida albicans ATCC 10231 at 125 ug/ml incubated for 48 hrs under dark condition by broth microdilution method relative to control; type: functional; details: ATCC 10231, 48 h, read-out: GI; how it was run: as §1

Compound `O=C(/C=C/c1cccc(Nc2ccnc3cc(Cl)ccc23)c1)c1ccccc1` has an inhibition of growth at 125 µg/mL (Cryptococcus neoformans [1]) of 89.5%, an MIC (Klebsiella pneumoniae [2]) of over 1000 µg/mL and an MIC (Staphylococcus aureus [3]) of over 1000 µg/mL. It also gave an EC50 (Leishmania panamensis) of 2.54 µg/mL (≈ 6.6 µM), an inhibition of growth at 3.4 µg/mL (Candida albicans [4]) of 21.5% and an LC50 (U-937) of 1.5 µg/mL (≈ 3.9 µM). The inhibition of growth at 31.25 µg/mL (Cryptococcus neoformans [5]) was 52.5%, the EC50 (Plasmodium falciparum) was 10.3 µg/mL (≈ 26.7 µM) and the inhibition of growth at 31.25 µg/mL (Candida albicans [6]) was 31.7%. The inhibition of growth at 15.62 µg/mL (Cryptococcus neoformans [7]) was 32.3%, the MIC50 (Candida albicans [8]) was at least 250 µg/mL and the MIC80 (Candida albicans [8]) was at least 250 µg/mL. The EC50 (Trypanosoma cruzi) was over 0.8 µg/mL, the MIC50 (Cryptococcus neoformans [9]) was 31.2 µg/mL (≈ 81.2 µM) and the MIC80 (Cryptococcus neoformans [9]) was 62.5 µg/mL (≈ 162 µM). The inhibition of growth at 7.8 µg/mL (Cryptococcus neoformans [10]) was 25.6%, the MIC (Escherichia coli) was over 1000 µg/mL and the inhibition of growth at 3.4 µg/mL (Cryptococcus neoformans [11]) was 17.9%. For the same compound, the MIC (Staphylococcus aureus [12]) was over 1000 µg/mL, the inhibition of growth at 7.8 µg/mL (Candida albicans [13]) was 25.2% and the MIC (Pseudomonas aeruginosa) was over 1000 µg/mL. The inhibition of growth at 250 µg/mL (Cryptococcus neoformans [14]) was 100%, the inhibition of growth at 250 µg/mL (Candida albicans [15]) was 43.5% and the MIC (Klebsiella pneumoniae [16]) was over 1000 µg/mL. For the same compound, the MIC (Staphylococcus aureus [17]) was over 1000 µg/mL, the inhibition of growth at 15.62 µg/mL (Candida albicans [18]) was 27.7% and the inhibition of growth at 62.5 µg/mL (Cryptococcus neoformans [19]) was 80.8%. The MIC (Neisseria gonorrhoeae) was over 1000 µg/mL, the inhibition of growth at 62.5 µg/mL (Candida albicans [20]) was 36.2% and the inhibition of growth at 125 µg/mL (Candida albicans [21]) was 36.7%.
